A value given as a limit tells only on which side of the number the result lay.

The source of these data is ChEMBL document CHEMBL5055684, “Into Deep Water: Optimizing BCL6 Inhibitors by Growing into a Solvated Pocket” (J Med Chem, 2021).

The target in the first data set is B-cell lymphoma 6 protein (Homo sapiens, UniProt P41182). Description: Inhibition of BCOR peptide binding to human BCL6 expressed in Escherichia coli measured after 270 mins by BCOR ULight TR-FRET assay.
Conditions: not given
Summed up: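 Biochemical TR-FRET assay with the BTB domain of BCL6 (not full-length protein) and a short corepressor-derived peptide, measuring inhibition of their binding. The result is reported as an IC50.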
Consider `CNC(=O)COc1cc2cc(Nc3nc(N4CCC(C(=O)N(C)C)CC4)ncc3Cl)cc(OC)c2n(C)c1=O`, for which the IC50 was less than 30 nM.

Test system in a further data set: not listed separately
Description: Permeability of the compound by PAMPA. It is filed as ADME. The note with it: read-out: permeability (converted). In general terms: PAMPA measures passive passage across an artificial lipid membrane.
Consider `Cc1cnc(C(C)Nc2cc(=O)n(C)c3ccc(Nc4ccnc(Cl)c4C#N)cc23)nc1` (centres undefined), for which the Papp was 5.6 ×10⁻⁶ cm/s. Same read-out and setting: the same measure for `Cc1nnc(C(C)Nc2cc(=O)n(C)c3ccc(Nc4ccnc(Cl)c4C#N)cc23)o1` (centres undefined): less than 0.2 ×10⁻⁶ cm/s; for `CC(Nc1cc(=O)n(CC2CC2)c2ccc(Nc3ccnc(Cl)c3C#N)cc12)c1ncccn1` (centres undefined): 8.5 ×10⁻⁶ cm/s; for `Cn1c(=O)cc(NC(C)(C)c2ncccn2)c2cc(Nc3ccnc(Cl)c3C#N)ccc21`: 1.8 ×10⁻⁶ cm/s. With `CC(Nc1cc(=O)n(C)c2ccc(Nc3ccnc(Cl)c3C#N)cc12)c1ncco1` (centres undefined), the Papp was 1 ×10⁻⁶ cm/s.

Consider `Cn1c(=O)cc(NC(C)(C)c2ncc(C3CC3)cn2)c2cc(Nc3ccnc(Cl)c3C#N)ccc21`, for which the Papp was 35 ×10⁻⁶ cm/s. `C[C@@H](Nc1cc(=O)n(C)c2ccc(Nc3ccnc(Cl)c3C#N)cc12)c1ncccn1`: the Papp was 0.8 ×10⁻⁶ cm/s. `CC(Nc1cc(=O)n(CC2CCC2)c2ccc(Nc3ccnc(Cl)c3C#N)cc12)c1ncccn1` (centres undefined): the Papp was 21 ×10⁻⁶ cm/s. As to `CC(Nc1cc(=O)n(C)c2ccc(Nc3ccnc(Cl)c3C#N)cc12)c1ncc(C2CC2)cn1` (centres undefined), the Papp is 14 ×10⁻⁶ cm/s. As for `CC(Nc1cc(=O)n(C)c2ccc(Nc3ccnc(Cl)c3C#N)cc12)c1ncn(C)n1` (centres undefined), the Papp was 1.8 ×10⁻⁶ cm/s. Regarding `CNC(=O)C(C)Nc1cc(=O)n(C)c2ccc(Nc3ccnc(Cl)c3C#N)cc12` (centres undefined), the Papp is less than 0.2 ×10⁻⁶ cm/s.

Test system in a further data set: not listed separately
Put plainly: Plasma concentration in BALB/c mouse assessed as unbound fraction at 1 mg/kg, iv or 5 mg/kg, po. It is filed as ADME, organism-based.
Conditions: not given
Summed up: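 Unbound fraction measured by equilibrium dialysis in mouse plasma.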
With `Cn1c(=O)cc(NC(C)(C)c2ncc(C3CC3)cn2)c2cc(Nc3ccnc(Cl)c3C#N)ccc21`, the fraction unbound is 0.013.

The test system of another data set is Mus musculus. Put plainly: Toxicity in BALB/c mouse at 1 mg/kg, iv or 5 mg/kg, po. The note with it: in vivo. It is filed as organism-based.
`Cn1c(=O)cc(NC(C)(C)c2ncc(C3CC3)cn2)c2cc(Nc3ccnc(Cl)c3C#N)ccc21`: the Activity entry was “Non-Toxic”.

A word on the IC50: it is the concentration needed to halve the response being measured. Read a high IC50 as a need for much substance. One may read the fraction unbound as the share of the substance not bound to proteins or other matrix.
